In ChEMBL document CHEMBL1649344, “Abyssomicin I, a modified polycyclic polyketide from Streptomyces sp. CHI39” (2010):
≈ marks a conversion by molar mass, not a printed value. Calls of active or inactive are those of the source. The calls are words filed in the database; no cut-off is given here.

What was measured:
Candida albicans = assay: Antimicrobial activity against Candida albicans IFO1594 at 100 uM after 20 hrs; format: functional, organism-based
Method in brief: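 C. albicans is cultured in yeast nitrogen base with 2% glucose for 20 h at 30 °C, harvested, and suspended in saline at 1 × 10^5 cells/mL. The suspension is combined in wells with the same medium and sample in DMSO. After 20 h at 30 °C, absorbance at 650 nm gives growth.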

Escherichia coli = assay: Antimicrobial activity against Escherichia coli NIH-JC2 at 100 uM after 20 hrs; format: functional, organism-based
Method in brief: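 E. coli is grown in Mueller Hinton broth for 20 h at 30 °C with shaking, spun down, and brought to 1 × 10^5 cells/mL in saline. This suspension is mixed in wells with medium and DMSO sample solution. The plate is incubated 20 h at 37 °C and growth is read at 650 nm.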

Staphylococcus aureus [1] = assay: Antimicrobial activity against Staphylococcus aureus IFO12732 after 20 hrs; format: functional; conditions: IFO12732, 20 h
Method in brief: (§1)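 Broth microdilution in Mueller Hinton broth. Test bacteria are pre-grown 20 h at 30 °C on a reciprocal shaker, pelleted, and resuspended in saline at 1 × 10^5 cells/mL. Each well holds medium, cell suspension (1:10 of the well volume) and sample in DMSO. Plates are incubated 20 h at 30 °C, then growth is read as absorbance at 650 nm.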

Bacillus subtilis [2] = assay: Antimicrobial activity against Bacillus subtilis PCI219 after 20 hrs; format: functional; conditions: PCI219, 20 h; method in brief: as §1
Micrococcus luteus [3] = assay: Antimicrobial activity against Micrococcus luteus ATCC 9343 after 20 hrs; format: functional; conditions: ATCC 9343, 20 h; method in brief: as §1
Staphylococcus aureus [4] = assay: Antimicrobial activity against Staphylococcus aureus IFO12732 at 100 uM after 20 hrs; format: functional, organism-based; method in brief: as §1
Micrococcus luteus [5] = assay: Antimicrobial activity against Micrococcus luteus ATCC 9343 at 100 uM after 20 hrs; format: functional, organism-based; method in brief: as §1
Bacillus subtilis [6] = assay: Antimicrobial activity against Bacillus subtilis PCI219 at 100 uM after 20 hrs; format: functional, organism-based; method in brief: as §1

SMILES | Activity (Candida albicans) | Activity (Escherichia coli) | MIC (Staphylococcus aureus [1]) [µg/mL] | MIC (Bacillus subtilis [2]) [µg/mL] | MIC (Micrococcus luteus [3]) [µg/mL] | Activity (Staphylococcus aureus [4]) | Activity (Micrococcus luteus [5]) | Activity (Bacillus subtilis [6])
C[C@@H]1CCC(=O)C2=C3O[C@@]4(C)[C@H](C)C[C@@]3(OC2=O)[C@H](/C=C/C1=O)[C@H]4O | inactive | inactive | 29 (≈ 83.7 µM) | 29 (≈ 83.7 µM) | 29 (≈ 83.7 µM) | – | – | –
C[C@@H]1CCC(=O)C2=C3O[C@@]4(C)[C@H](C)C[C@@]3(OC2=O)[C@H](/C=C/[C@H]1O)[C@H]4O | inactive | inactive | – | – | – | inactive | inactive | inactive
